Source: PubChem BioAssay (The Scripps Research Institute Molecular Screening Center)
Sampled rows, rich in hits. Any-hit rate of the full collection: about 1.8%.
CHRM5 antagonist: CHRM5 antagonism in calcium assay; AID 624040; CHO-hM5 cells, Fluo-8 calcium fluorescence, ACh EC80; 360,000 compounds, 0.59% hits; inhibition, % at 3 µM;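 active = inhibition above a per-plate cutoff, the mean of that plate's test compounds plus 3 SD, cut at about 27% in these data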
Target sequence (P08912 whole entry, looked up): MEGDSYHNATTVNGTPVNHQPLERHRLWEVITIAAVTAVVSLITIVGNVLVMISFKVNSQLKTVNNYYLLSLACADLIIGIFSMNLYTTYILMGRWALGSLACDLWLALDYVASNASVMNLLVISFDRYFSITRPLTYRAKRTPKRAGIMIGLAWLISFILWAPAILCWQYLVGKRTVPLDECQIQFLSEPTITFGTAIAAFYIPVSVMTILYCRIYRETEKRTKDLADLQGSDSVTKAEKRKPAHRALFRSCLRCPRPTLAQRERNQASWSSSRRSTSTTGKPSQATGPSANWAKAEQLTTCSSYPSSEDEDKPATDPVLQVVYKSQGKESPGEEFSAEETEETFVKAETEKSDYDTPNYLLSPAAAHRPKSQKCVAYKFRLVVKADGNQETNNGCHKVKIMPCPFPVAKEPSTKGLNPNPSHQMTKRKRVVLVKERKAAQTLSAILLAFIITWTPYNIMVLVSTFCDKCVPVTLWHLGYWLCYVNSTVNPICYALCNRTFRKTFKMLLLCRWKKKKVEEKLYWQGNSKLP
CHRM4 agonist: agonists of human muscarinic M4 receptor (CHRM4); 360,000 compounds, 0.14% hits; CHO-K1 hM4/Gqi5, Fluo-8 calcium fluorescence; vehicle 0%, full acetylcholine response 100%; activation, % at 3 µM;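 active = activation above the run mean over all test wells plus 3 SD, cut at about 32% in these data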;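 also: peak over basal fluorescence ratio per well then scaled between controls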
M5 PAM: positive allosteric modulators of human muscarinic M5 receptor. activation, % at 3 µM. P08912. CHO-K1 hM5, Fluo-8 calcium, ACh EC20 PAM; 0% = ACh EC20, 100% = ACh EC100. 360,000 compounds, 0.3% hits;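 active = activation above the run cutoff, the mean activation of all test compounds plus 3 SD, cut at about 18% in these data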
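Probe or stimulus: acetylcholine, EC20 level; Assay system: human M5 receptor in CHO-K1 cells; Schedule: compound preincubation 140 s before EC20 acetylcholine addition; Technique: intracellular calcium via Fluo-8 fluorescence; Dosing: single-point, 3 µM nominal; Read-out basis: percent activation from peak-over-basal fluorescence ratio, scaled EC20-to-EC100 acetylcholine; Repeats: one well per compound, no replicates.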
M4 antag: blocks acetylcholine activation of human M4 receptor. CHO-hM4 cells, ACh EC80, Fluo-8 calcium fluorescence. inhibition, % at 3 µM. 360,000 compounds, 0.73% hits. AID 624125;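 active = inhibition above its plate's cutoff, the mean inhibition of sample wells plus 3 SD, cut at about 27% in these data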
M5 ag: agonists of human muscarinic M5 receptor (CHRM5). CHO-K1 hM5 cells, Fluo-8 calcium fluorescence; 0% DMSO wells, 100% maximal acetylcholine response. activation, % at 3 µM. 360,000 compounds, 0.19% hits;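 active = activation above the run's mean over test compounds plus 3 SD, cut at about 23% in these data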;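 also: signal is peak over basal fluorescence ratio across the kinetic read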
M4 PAM: potentiates acetylcholine response at human M4 receptor | P08173 | CHO-K1 hM4/Gqi5, Fluo-8 calcium fluorescence, ACh EC20; 0% = ACh EC20, 100% = maximal ACh | activation, % at 3 µM | 360,000 compounds, 0.4% hits;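 active = activation above its plate's cutoff, the mean activation of sample wells plus 3 SD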
Each line names hits and unclear results; the compound was inactive in the other large screens; ! = not active in a repeat.

COC(=O)CCCC1=CC2=CC(=O)C(C)(OC(=O)c3cccs3)C(=O)C2=CN1c1ccc(OC)cc1 (configuration not stated)	M4 antag 27
O=C(OCC(=O)N1CCc2ccccc21)[C@@H]1CC(O)CN1S(=O)(=O)c1ccc(Cl)cc1 (some centres not stated)	none
Cc1c(C(=O)N2CCC(C)(C(=O)NS(=O)(=O)C3CC3)C2)oc2ccccc12 (configuration not stated)	M4 PAM 17
Cc1cc(=O)oc2cc(OC(=O)c3ccccc3)ccc12	none
CCc1nnc(NC(=O)c2ccc(S(=O)(=O)N(CC)Cc3ccccc3)cc2)o1	none
CC1C(=O)N(Cc2cn(CCC3OCCCO3)nn2)CCS(=O)(=O)N1Cc1ccc(-c2ccc(Cl)c(Cl)c2)cc1 (configuration not stated)	CHRM5 antagonist 36, M4 antag 40
Cc1ccc(C(=O)Nc2ccccc2Cl)cc1	none
COc1ccc(-c2sc3ccccc3c2-c2ccc(OCCN(C)C)cc2)cc1	M4 antag 36
Cc1ccc(S(=O)(=O)Nc2ccc3cn[nH]c3c2)c(C)c1	none
CCN(CC)CCNC(=O)c1ccc(NC(=O)c2c(C)nn(-c3ccc(F)cc3)c2Cl)cc1	CHRM5 antagonist 48.7, M4 antag 41.5
CCN(Cc1ccccc1)C(=O)C1CCN(S(=O)(=O)c2ccc3c(c2)OCCO3)CC1	M5 ag 37
COC(=O)N1CCCCC1c1cc(C(=O)N2CCOCC2)no1 (configuration not stated)	none
O=C(NN1CCN(Cc2ccccc2Cl)CC1)c1ccc(Br)cc1	none
CCc1c(C)sc(NC(=O)C2CC2c2ccccc2)c1C(N)=O (configuration not stated)	M4 antag 27
Cc1nn2c(SCC(=O)c3cccs3)cc(C(C)(C)C)nc2c1-c1ccccc1	none
Cc1ccc(NC(=O)c2cc([N+](=O)[O-])ccc2N2CCOCC2)cc1C	none
COC(=O)[C@@]12CCCN1[C@H](c1ccc(-c3ccc4c(c3)OCO4)cc1)[C@H]1C(=O)N(C)C(=O)[C@H]12	none
O=C1CN2CCC1C/C2=C\c1ccnc2c(Cl)cccc12 (configuration not stated)	none
O=c1oc2ccccc2c2c1cnc1ccccc12	none
CC(O)c1nc2ccccc2n1C/C=C/c1ccccc1 (configuration not stated)	none
CC(=O)c1cccc(NC(=S)NC(=O)c2ccc(C)cc2)c1	M4 PAM 25.9
S=C(NCCCN1CCOCC1)N(Cc1ccccc1)Cc1ccccc1	CHRM5 antagonist 31
Cc1nnc(NCC=Cc2ccccc2)s1	none
O=C(NC(=S)Nc1ccccc1N1CCCCC1)c1ccccc1	M5 PAM 18.7, M4 PAM 18.2
CN1CCN(C(=O)c2ccc3c(Cl)c4c(nc3c2)CCCC4)CC1	M4 PAM 15
CCn1c(-c2cc(-c3ccc(C)cc3)nc3ccccc23)n[nH]c1=S	CHRM5 antagonist 98
O=C(Cn1nnc(-c2ccc(CN3CCOCC3)cc2)n1)N(c1ccccc1)c1ccccc1	M5 PAM 23
Cc1onc(-c2ccccc2)c1C(=O)NNC(=S)NC(=O)c1ccc(Cl)cc1Cl	CHRM4 agonist 113.2, M5 ag 30.3
Cc1snc2sc(C(=O)c3ccc(F)cc3)c(N)c12	none
O=C(CN1CCOCCOCCOCC1)Nc1ccccc1	none
O=C(O)/C=C/c1ccc([N+](=O)[O-])o1	none
CCOC(=O)/C(CCC[N+](C)(CC)CC)=N\O	CHRM5 antagonist 60.3
COC1OC2COC(c3ccccc3)OC2C2OC(c3ccccc3)OC12 (configuration not stated)	none
O=c1c(-c2ccco2)nc2ccccc2n1C(c1ccccn1)c1nc2ccccc2[nH]1 (configuration not stated)	none
CC(C)(C)C(=O)c1sc2nc(-c3cccs3)cc(C(F)(F)F)c2c1N	none
